For data set [1], the target named is T1, Fructose-1,6-bisphosphatase 1 (Homo sapiens, UniProt P09467).
T1 sequence (P09467 whole entry): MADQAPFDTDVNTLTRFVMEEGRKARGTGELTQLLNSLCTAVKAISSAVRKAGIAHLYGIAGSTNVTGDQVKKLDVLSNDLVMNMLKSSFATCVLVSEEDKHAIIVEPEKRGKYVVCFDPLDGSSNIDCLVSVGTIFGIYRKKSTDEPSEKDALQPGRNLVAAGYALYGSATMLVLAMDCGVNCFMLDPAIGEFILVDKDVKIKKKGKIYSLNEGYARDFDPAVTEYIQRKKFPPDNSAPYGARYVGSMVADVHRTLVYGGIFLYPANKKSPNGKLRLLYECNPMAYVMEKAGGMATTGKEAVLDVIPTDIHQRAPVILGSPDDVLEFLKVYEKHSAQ
Kind of data set: Inhibition of human FBPase expressed in Escherichia coli BL21 (DE3) using FBP as substrate incubated for 5 mins by malachite green dye based spectrophotometry.

Data set [2] concerns the target T2, Fructose-1,6-bisphosphatase 1 (Homo sapiens) (UniProt P09467).
T2 sequence (whole entry): T1 sequence (P09467 whole entry)
Briefly: Inhibition of human FBPase expressed in Escherichia coli BL21 (DE3) at 500 uM using FBP as substrate incubated for 5 mins by malachite green dye based spectrophotometry relative to control.

Data set [3] has as its system Hepatocyte. Kind of data set: Inhibition of glucose production in cAMP and Dex pre-treated C57BLKS rat Primary hepatocytes incubated for 3 hrs by glucose assay kit method. The data set is classed as functional, cell-based. The method in brief: (§1)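 Rat primary hepatocytes cultured overnight in DMEM/10% FBS, then pretreated with compounds for 3 h in fresh medium. Switched to glucose-free DMEM with 2 mM sodium pyruvate, 20 mM sodium lactate and compound for 3 h. Medium glucose measured with a kit and normalized to BCA protein. Pathological arm adds 1 µM dexamethasone plus 200 µM cAMP for 3 h. Means ± SEM, n=4.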

Data set [4] concerns Hepatocyte. Kind of data set: Cytotoxicity against C57BLKS rat Primary hepatocytes assessed as cell viability by measuring cellular protein level at 10 to 400 uM by bicinchoninic acid method. The data set is classed as cell-based. Summed up:
(§2)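 Primary hepatocytes isolated from rat, cultured overnight in DMEM with 10% FBS, then exposed to compounds. Cellular protein per group measured by bicinchoninic acid (BCA) method as a viability control. The same protein values serve to normalize glucose, TG and TC contents. Pathological stimulation where applicable: 1 µM dexamethasone plus 200 µM cAMP, or 25 mM glucose plus 500 nM insulin for 24 h. Means ± SEM, four independent experiments.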

Data set [5] concerns Hepatocyte. Briefly: Inhibition of glucose production in C57BLKS rat Primary hepatocytes at 400 uM incubated for 3 hrs by glucose assay kit method relative to control. The data set is classed as functional. The method in brief:
as §1

Data set [6] deals with Hepatocyte. Kind of data set: Inhibition of lipid accumulation in C57BLKS rat Primary hepatocytes assessed as reduction in insulin and glucose-induced TC level incubated for 24 hrs. In kind it is functional, cell-based. Summed up:
(§3)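 After overnight culture in DMEM, rat primary hepatocytes pretreated with compounds, then held in 25 mM glucose plus 500 nM insulin for 24 h to induce lipid accumulation. Triglyceride and total cholesterol measured with assay kits and normalized to BCA protein. Means ± SEM of four independent experiments.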

Data set [7] deals with Hepatocyte. Kind of data set: Cytotoxicity against C57BLKS rat Primary hepatocytes assessed as cell viability by measuring cellular protein level at 1 to 100 uM in presence of cAMP and Dex by bicinchoninic acid method. The data set is classed as cell-based. The method in brief: as §2
Data set [8] relates to Hepatocyte. Kind of data set: Inhibition of lipid accumulation in C57BLKS rat Primary hepatocytes assessed as reduction in insulin and glucose-induced TC level at 25 uM incubated for 24 hrs. The data set is classed as functional, cell-based. Summed up: as §3
The test system of data set [9] is Hepatocyte. Kind of data set: Cytotoxicity against C57BLKS rat Primary hepatocytes assessed as cell viability by measuring cellular protein level at 10 to 100 uM in presence of insulin and glucose by bicinchoninic acid method. In kind it is cell-based. The method in brief: as §2
Data set [10] in a line: Cytotoxicity against C57BLKS rat Primary hepatocytes assessed as cell viability incubated for 6 hrs by SRB assay. In kind it is cell-based, Hepatocyte. The settings on record: read-out: Activity. Summed up: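 Rat primary hepatocytes under physiological conditions exposed to compounds for 6 h. Viability read by sulforhodamine B staining. Means ± SEM of four independent experiments.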

The test system of data set [11] is Hepatocyte. Briefly: Inhibition of lipid accumulation in C57BLKS rat Primary hepatocytes assessed as reduction in insulin and glucose-induced TG level at 100 uM incubated for 24 hrs. In kind it is functional, cell-based. The method in brief: as §3
Data set [12] deals with Hepatocyte. Kind of data set: Inhibition of glucose production in cAMP and Dex pre-treated C57BLKS rat Primary hepatocytes at 1 uM incubated for 3 hrs by glucose assay kit method. The data set is classed as functional, cell-based. The method in brief: as §1
Data set [13] relates to Hepatocyte. Kind of data set: Inhibition of glucose production in C57BLKS rat Primary hepatocytes incubated for 3 hrs by glucose assay kit method. The data set is classed as functional, cell-based. Summed up:
as §1

Data set [14] relates to Hepatocyte. Kind of data set: Inhibition of lipid accumulation in C57BLKS rat Primary hepatocytes assessed as reduction in insulin and glucose-induced TG level at 25 uM incubated for 24 hrs. In kind it is functional, cell-based. Summed up:
as §3

pIC50: −log10 of the molar value. Calls of active or inactive are those of the source. The rule behind the calls is not given here.

The text below walks through data of ChEMBL document CHEMBL4311987, “Discovery of novel allosteric site and covalent inhibitors of FBPase with potent hypoglycemic effects” (Eur J Med Chem, 2019).

What is called pIC50 is the IC50 on a negative log10 scale, so that one unit is a factor of ten. What is called inhibition is the percentage by which the read-out fell short of the control.

In the case of `CCOC(=O)C(C)(C)Oc1cc(/C=C/[N+](=O)[O-])ccc1Cl`, the pIC50 in [1] is 6.08.
The same measure, in the same setting: next, `CCOC(=O)C(C)(C)Oc1ccccc1/C=C/[N+](=O)[O-]`: 5.57; `O=[N+]([O-])/C=C/c1ccccc1` [(2-NITROVINYL)BENZENE]: 5.46; `Nc1ncnc2c1ncn2[C@@H]1O[C@H](COP(=O)(O)O)[C@@H](O)[C@H]1O` [ADENOSINE PHOSPHATE]: 5.64.
With `CCOC(=O)C(C)(C)Oc1cc(/C=C/[N+](=O)[O-])ccc1OC(F)F`, the negative-log IC50 (pIC50) in data set [1] is 5.80.
Still for that read-out and setting: the result for `CCCCCCCC/C=C(\CCCCCCCC(=O)O)[N+](=O)[O-]` [NITROLEIC ACID] reads 4.24; that for `CCOC(=O)C(C)(C)Oc1ccc(Br)c(/C=C/[N+](=O)[O-])c1`, 6.10.
As for `S=C=NCc1ccccc1`, the inhibition in data set [2] is 4.1%.
As for `CCOC(=O)C(C)(C)Oc1ccc(F)cc1/C=C/[N+](=O)[O-]`, the negative-log IC50 (pIC50) in data set [1] is 5.15.
Regarding `O=C/C=C/c1ccccc1`, the inhibition in data set [2] stood at 15%.
For `CCOC(=O)C(C)(C)Oc1ccc(Cl)cc1/C=C/[N+](=O)[O-]`, the inhibition result with Hepatocyte [3], in the data set with Hepatocyte [6] and with Hepatocyte [13] was “Dose-dependent effect” in each case. In addition, the Activity entry in the data set on Hepatocyte [4], with Hepatocyte [7] and in the data set on Hepatocyte [9] was “Non-Toxic” in each case. In addition, the inhibition at 400 µM with Hepatocyte [5] amounted to 90%. The inhibition entry in the data set on Hepatocyte [8], in the data set with Hepatocyte [12] and with Hepatocyte [14] was “Active” each time. Further, in [10], the viability at 6 h is more than 80%. Also, the inhibition entry with Hepatocyte [11] is “inactive”. Moreover, the pIC50 in [1] is 5.09.
For `CCOC(=O)C(C)(C)Oc1ccc(Cl)c(/C=C/[N+](=O)[O-])c1`, the inhibition result with Hepatocyte [3], with Hepatocyte [6] and in the data set on Hepatocyte [13] was “Dose-dependent effect” each time. In addition, the Activity result in the data set on Hepatocyte [4], with Hepatocyte [7] and in the data set with Hepatocyte [9] was “Non-Toxic” throughout. The same compound displayed an inhibition at 400 µM with Hepatocyte [5] of 90%. Moreover, the inhibition result with Hepatocyte [8], with Hepatocyte [12] and with Hepatocyte [14] was “Active” throughout. Moreover, the viability at 6 h in data set [10] was more than 80%. In addition, the inhibition result in the data set with Hepatocyte [11] was “inactive”. The pIC50 in data set [1] is 5.54.
For `CCOC(=O)C(C)(C)Oc1ccc(/C=C/[N+](=O)[O-])c(Cl)c1`, the pIC50 in [1] was 5.74.
For the compound `CCOC(=O)C(C)(C)Oc1cccc(/C=C/[N+](=O)[O-])c1`, in data set [1], the negative logarithm of the IC50 (pIC50) is 6.00.
Compound `c1ccc(C2CO2)cc1` (configuration not stated) displayed an inhibition in [2] of 31%.
For `O=C1C=CCC1`, in [2], the inhibition came out at 29%.
As to `C=CC(=O)Nc1ccccc1`, in [2], the inhibition was determined as 17%.
Compound `C=C(CC)C(=O)c1ccc(OCC(=O)O)c(Cl)c1Cl` returned an inhibition in data set [2] of 56%.
Compound `COC(=O)/C=C/C(=O)OC` returned an inhibition in [2] of 22%.
Compound `CCOC(=O)C(C)(C)Oc1ccc(/C=C/[N+](=O)[O-])cc1` had a pIC50 in data set [1] of 5.51.
In turn, `O=C(O)/C=C/C(=O)O` showed an inhibition in [2] of 9.5%.
Take `CCOC(=O)C(C)(C)Oc1ccc(/C=C/[N+](=O)[O-])cc1Cl`: the pIC50 in [1] was 5.80.
In turn, `CC(=O)C=O` showed an inhibition in data set [2] of 19%.
